RAD52 inh – RAD52 DNA annealing inhibitors, primary screen, biochemical, FRET, single point, set 2. DNA repair protein RAD52 homolog (Homo sapiens), P43351. recombinant RAD52 DNA annealing, FRET fluorescence. inhibition, % at 18.7 µM. 360,000 compounds, 0.46% hits. AID 651710, 2012;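 active = every replicate showing at least 50% inhibition; inconclusive = mean inhibition at least 50% but not in every replicate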
RAD54 branch – inhibitors of human RAD54 branch migration, primary screen, biochemical, fluorescence, single point. DNA repair and recombination protein RAD54-like (Homo sapiens), Q92698. RAD54 Holliday junction branch migration, FAM/BHQ fluorescence. inhibition, % at 10.4 µM. 360,000 compounds, 0.14% hits;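 active = mean normalized replicate activity at least 40 and at least half of replicates scoring 40 or more; inconclusive = only one of the two criteria met; inactive = mean below 40 and under half of replicates reaching 40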;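 note: 0% = median of neutral control wells and 100% = median of positive control wells; inhibitors cause a drop in the FAM fluorescence signal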
Glyco luc inh – increase of ERlucT glycosylation luciferase signal, primary screen, N-linked glycosylation inhibitor project, D54 ERlucT cells, luminescence, set 2 | D54 ERlucT glycosylation luciferase reporter, 24 h; percent of 100 nM tunicamycin response | reporter increase, % at 12.5 µM | 360,000 compounds, 0.23% hits;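 active = mean luciferase reporter signal, scaled so untreated is 0 and the glycosylation-blocking control 100, at or above a set limit in every replicate; inconclusive = mean reaches the limit but not every replicate does; inactive = mean below the limit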;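 note: luciferase carries N-glycosylation sites so blocking glycosylation raises the light; 0% = median of neutral control wells and 100% = median of 100 nM tunicamycin wells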
FN deposition inh – inhibitors of fibronectin matrix deposition, primary screen, AH1F cells, Alexa488-fibronectin fluorescence, plate reader; inhibition, % at 12.6 µM; AH1F fibroblasts, overnight; AID 743247, 2014; 350,000 compounds, 0.086% hits;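 active = mean inhibition across replicates of 30% or more, regardless of how many single replicates reach that level; inconclusive = mean under 30% yet at least half of replicates reach 30%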;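 note: positive control wells lacked labelled fibronectin entirely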
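Material – AH1F fibroblast monolayer, labelled fibronectin deposition · Reagent – labelled fibronectin 24 nM · Timing – 1 h adhesion, overnight exposure · Measured by – fluorescence at 485 nm excitation, 525 nm emission · Read-out – inhibition of fibronectin deposition signal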
MLL AF4-AF9 inh – inhibitors of AF4 peptide binding to AF9, primary screen, biochemical, AlphaScreen, biotin-AF4 peptide, FLAG-AF9, single point; inhibition, % at 10 µM; 350,000 compounds, 0.47% hits; Protein AF-9 (Homo sapiens), P42568;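 active = every replicate reaching a set inhibition limit, whatever the replicate mean, cut at about 25% in these data; inconclusive = mean inhibition reaches that limit but some replicates miss it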;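 note: 0% = plate neutral control median and 100% = total signal loss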
NSD2 inh – NSD2 histone methyltransferase inhibitors, primary screen, biochemical, AlphaScreen, single concentration, set 2. NSD2 peptide methylation, 120 min. inhibition, % at 12.5 µM. 310,000 compounds, 0.54% hits; in the data active = inhibition above about 50%
DNA binding – DNA binding of candidate compounds, dose response, artefact control for RAD54 inhibitor project, biochemical, fluorescence polarization, cherry-pick; Acridine orange-DNA displacement, 20 min; 460 compounds, 8% hits; AID 651673, 2012; shares compounds with RAD54 branch; AC50, µM (doses to about 35 µM), inactives show at the top dose activity change, negative = DNA binding;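 active = signal drop giving an AC50 within twice the top valid tested concentration of each sample, actives reach about 35 µM in these data; inactive = activity opposite to expected, plus the rest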;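 note: polarization loss reports compound binding to salmon sperm DNA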
* hit, by the source's call; i = inactive; ? = inconclusive; . = not tested or not shown. Most compounds without a hit are left out; they make up all but 1.2% or so of the library.

SMILES | RAD52 inh | RAD54 branch | Glyco luc inh | FN deposition inh | MLL AF4-AF9 inh | NSD2 inh | DNA binding
c1cc2c3c(cccc3c1)C(N1CCCCC1)=N2 | . | 65* | 16 | . | . | 11 | -20%
CCc1ccc(-c2nc(CN3CCC(C(=O)NCCc4ccc(OC)c(OC)c4)CC3)c(C)o2)cc1 | . | -10 | 0 | 8 | . | -3 | .
C[C@@H]1CN([C@H](C)CO)C(=O)c2cccc(NC(=O)c3ccncc3)c2O[C@H]1CN(C)C(=O)Nc1ccc2c(c1)OCO2 | -11 | 3 | . | . | -3 | . | .
COCC(=O)Nc1ccc2c(c1)OC[C@@H](C)N(Cc1ccccn1)C[C@H](C)[C@H](OC)CN(C)C2=O | 2 | -4 | . | -3 | 0 | . | .
Cc1ccccc1-c1ccc([C@H]2[C@H]3CN(S(=O)(=O)Cc4ccccc4)CCCCN3[C@H]2CO)cc1 | 35 | -12 | . | -1 | 4 | . | .
CCOC(=O)c1c(NC(C)=O)sc2c(OCC(O)CN(CC)CC)c(Br)ccc12 (centres undefined) | 46 | 84* | 7 | 2 | 6 | 12 | 2%
CCOC(=O)/C(=C\c1cccnc1)C(=O)c1cc(C(C)=O)c(Nc2ccccc2)s1 | . | -5 | -20 | . | . | . | .
CCC(C)NC(=O)C1(O)c2ccccc2NC(=O)N1c1ccc(C)c(C)c1 (centres undefined) | -3 | -4 | 1 | -3 | -1 | 0 | .
CC(N)c1csc(Nc2nncc3ccccc23)n1 (centres undefined) | 40 | 70* | 3 | 1 | 4 | 2 | -1%
OC1CCCN(Cc2c3ccccc3cc3ccccc23)C1 (centres undefined) | . | 93* | ? | -10 | . | 4 | i
CCN(CC)CC(=O)Nc1cc(N(C)C)nc2ccccc12 | 31 | 51* | 2 | 4 | -6 | -3 | -3%
Cn1nc(C(F)(F)F)cc1-c1ccc(/C=C(\C#N)C(=O)c2ccccc2)s1 | -143 | 2 | 2 | 1 | -5 | 1 | .
Oc1cccc2ccc(Nc3ccccn3)nc12 | . | 94* | -2 | 10 | . | 4 | -9%
C[C@@H]1CN([C@@H](C)CO)S(=O)(=O)c2ccc(-c3ccc(F)cc3)cc2O[C@@H]1CN(C)C(=O)Nc1ccccc1F | -16 | 2 | . | . | -2 | . | .
CCN(CC)CCNC(=O)c1cc2c(=O)n(C)c3ccccc3c2n1C | 39 | 61* | 16 | -3 | -2 | . | -12%
CCN1CCN(c2nn3c(=O)c4ccccc4nc3c3ccccc23)CC1 | . | 57* | 12 | . | . | 44 | i
COc1ccc(S(=O)(=O)N(C)C[C@@H]2OCCCC[C@@H](C)Oc3ccc(NS(=O)(=O)c4ccccc4)cc3C(=O)N([C@@H](C)CO)C[C@@H]2C)cc1 | 12 | 3 | . | 1 | 1 | . | .
COC(=O)Nc1nnc(COc2ccccc2)s1 | 4 | ? | 2 | 3 | -3 | -1 | 3%
O=C(C[C@@H]1CC[C@@H](NS(=O)(=O)c2ccc(F)cc2)[C@@H](CO)O1)N1CCc2ccccc2C1 | -3 | 1 | . | . | 1 | . | .
CCN1CCc2c(sc(NC(=O)c3ccc(S(=O)(=O)N4CCOCC4)cc3)c2C(=O)OC)C1 | . | 80* | -4 | . | . | -4 | -1%
O=C(C[C@@H]1C=C[C@H](NC(=O)Nc2ccc(F)cc2)[C@@H](CO)O1)NCc1cccc(F)c1 | 2 | -2 | . | 4 | -2 | . | .
Cc1cc(C)n(-c2nc(NCCN(C)C)c3c4c(sc3n2)COC(C)(C)C4)n1 | 29 | ? | 0 | -7 | 2 | 3 | 11%
CCOc1cc2[nH]c(=O)n(Cc3ccc(C(=O)NCCCN4CCC(C)CC4)cc3)c(=O)c2cc1OCC | 48 | 60* | -2 | 7 | 4 | . | -9%
CNC[C@@H]1Oc2c(N)cccc2C(=O)N(C)C[C@@H]1C | . | . | . | -6 | . | . | .
CNC[C@@H]1Oc2cc(-c3cccc(C(=O)N(C)C)c3)ccc2S(=O)(=O)N([C@@H](C)CO)C[C@H]1C | -26 | -12 | . | . | 1 | . | .

Screening results deposited in PubChem by Broad Institute.
